# Screening data: PubChem BioAssay, several laboratories
# Shown are actives, neighbours in structure and some others; about 2.9% of the full set was active somewhere.
# CRFBP-R2 agonist: CRF-BP/CRF-R2 complex agonism. HEK293 CRF-R2/CRF-BP, calcium dye fluorescence (FLIPR); percent of saturating CRF peptide response. activation, % at 13.2 µM. hit rate 0.46% among 350,000. AID 588473;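 active = activation of at least 50%, plus an integration ratio under a set limit after plate pattern correction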
# proKLK7 act: proKLK7 (human) activation, primary screen. hit rate 0.9% among 370,000. P49862. activation, % at 7 µM. purified proKLK7, EDANS-DABCYL substrate fluorescence; 100% is mature enzyme control, 0% vehicle;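 active = activation above the mean of all tested compounds plus 3 SD, computed per campaign excluding outliers beyond control limits, cut at about 13% in these data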
# CRFBP-R2 block: CRF-BP/CRF-R2 complex antagonism. inhibition, % at 11.8 µM. HEK293 CRF-R2/CRF-BP, CRF-induced calcium fluorescence. AID 588475. hit rate 0.59% among 350,000;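 active = inhibition of the ligand-induced calcium signal above about 50% at the single tested concentration, limit read from the data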
# DDE Tn6 FP inh: inhibitors of Tn6 peptide binding to human fibrin DD(E). hit rate 0.21% among 370,000. inhibition, % at 8.3 µM. Fibrin DD(E) TRITC-Tn6 fluorescence polarization displacement. P02675;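 active = inhibition above a per-campaign cutoff: mean of compounds within control limits plus 3 SD, cut at about 15% in these data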
# Target sequence (P02675 whole entry, looked up): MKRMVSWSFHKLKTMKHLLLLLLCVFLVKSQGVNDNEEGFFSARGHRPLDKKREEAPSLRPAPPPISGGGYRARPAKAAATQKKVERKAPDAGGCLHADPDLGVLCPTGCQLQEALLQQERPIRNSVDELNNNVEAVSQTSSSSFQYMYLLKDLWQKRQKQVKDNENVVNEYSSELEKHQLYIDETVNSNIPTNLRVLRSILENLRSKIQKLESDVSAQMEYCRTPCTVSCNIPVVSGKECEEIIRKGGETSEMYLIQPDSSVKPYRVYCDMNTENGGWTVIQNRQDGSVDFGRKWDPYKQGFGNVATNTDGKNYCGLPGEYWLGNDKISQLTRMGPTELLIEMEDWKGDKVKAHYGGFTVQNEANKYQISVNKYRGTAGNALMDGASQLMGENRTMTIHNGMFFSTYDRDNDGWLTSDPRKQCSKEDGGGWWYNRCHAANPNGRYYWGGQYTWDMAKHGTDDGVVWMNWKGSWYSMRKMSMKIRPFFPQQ
# NRP1-CendR mod: NRP-1/CendR interaction modulation | O14786 | FAM-RPARPAR peptide binding to NRP-1, fluorescence polarization | inhibition, % at 25 µM | hit rate 0.85% among 360,000 | AID 602438;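 active = inhibition or corrected inhibition above about 18%, plus a signal ratio from 0.5 to 1.5, limit read from the data, passing the limit was not always enough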
# Tn7 DDE FP: inhibitors of Tn7 peptide binding to human fibrin DD(E). P02675. FP displacement of FITC-Tn7 peptide from fibrin DD(E); 0% = median of compound wells per plate. inhibition, % at 8.3 µM. hit rate 0.13% among 370,000. AID 720508;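 active = inhibition above the mean of compounds falling within the control limits plus 3 SD of them, cut at about 14% in these data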
#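 Test system: human clot-derived fibrin DD(E) complex / Quantity: 2 µM final DD(E) protein / Incubation: 10 min plus 3 h, room temperature / Measured by: fluorescence polarization / Benchmarks: high control of 10 µM Aha-Tn7 peptide / Replicates: singlicate testing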
# Numbers stand for hits; . = inactive; / = not tested or not shown.
SMILES,CRFBP-R2 agonist,proKLK7 act,CRFBP-R2 block,DDE Tn6 FP inh,NRP1-CendR mod,Tn7 DDE FP
CC(=O)Nc1sc2c(c1-c1nc3ccccc3s1)CCN(C(C)C)CC2,/,/,/,.,/,.
O=C1c2cccc3c(N4CCCCC4)ccc(c23)C(=O)N1CCO,118.2,.,.,.,.,.
Cc1ccc(C(=O)OCC(=O)NC(=O)NCc2ccccc2)cc1C,.,.,.,.,.,.
Cc1cc(C)cc(C(=O)Nc2cccnc2Cl)c1,.,.,68.0,.,.,.
O=S1(=O)c2ccc(N3CCN(Cc4ccccc4F)CC3)cc2Oc2ccccc2CN1Cc1cn(Cc2ccc(C(F)(F)F)cc2)nn1,/,.,/,.,/,.
Cc1ccc(C)c(-n2c(SCC(=O)NC(C(=O)O)C(C)C)nnc2-c2cccc(Cl)c2)c1 (stereo not drawn),.,.,.,.,26,.
COc1ccc(C(=O)OCC(=O)N2CCN(S(=O)(=O)c3ccc(C)cc3)CC2)cc1[N+](=O)[O-],.,.,.,.,26,.
O=C(/C=C(\Nc1cc(Cl)c(Cl)c(Cl)c1)c1ccccc1)c1ccccc1,/,.,/,.,/,.
CCOC(=O)C1(Cc2ccccc2)CCN(Cc2ccc(C(F)(F)F)cc2)CC1,/,.,/,.,/,.
CCOC(=O)[C@@]12CN(C(=O)OC(C)(C)C)CC=C1N(Cc1ccc(OC)cc1)C(=O)[C@H]2CC(=O)N1CCSCC1,/,.,/,.,/,.
COCCN1C=C2C(=O)C(C)(OC(=O)CCC(=O)OC)C(=O)C=C2C=C1C1CC1 (stereo not drawn),.,/,.,/,29.3,/
C/C=C/C(=O)Nc1cccc(C2=NOC3(C2)C[C@@H](C(N)=O)N(C(=O)c2cc([N+](=O)[O-])cc([N+](=O)[O-])c2C)C3)c1 (stereo partly drawn),232.2,.,.,.,.,.
Cc1ccc(NC(=O)C2=C(c3ccccc3)S(=O)(=O)CCS2(=O)=O)cc1,55,.,.,.,.,.
COc1cc2c3nnc(-c4ccc(F)cc4)c-3cn(Cc3ccccc3)c2cc1OC,.,29,.,.,.,.
O=C(COc1ccc(Br)cc1CO)Nc1ccc(S(=O)(=O)N2CCCCC2)cc1,.,.,.,.,25,.
COc1ccccc1CNC(=O)COc1cc2c(c3oc(=O)cc(C)c13)CCC(C)(C)O2,.,.,.,.,.,.
COc1ccc(C(=O)C[n+]2ccc3c(c2)nc(Cc2ccccc2)n3C)cc1,/,.,/,.,/,.
C[C@@H](NC(=O)c1nc[nH]c1C(=O)NCc1ccccc1)c1ccccc1,.,.,.,.,26,.
Cc1cc(C(=O)N2CCN(c3ccc([N+](=O)[O-])cc3)CC2)co1,.,.,59,.,.,.
CCc1ccc(CNC(=O)C2CCCN(S(=O)(=O)N3CC(C)CC(C)C3)C2)cc1 (stereo not drawn),.,.,.,.,22,.
Cc1nn(CCC(=O)NNC(=O)Nc2ccccc2F)c(C)c1[N+](=O)[O-],/,.,/,.,/,.
Cc1ccc(C(=O)Nc2nnc(-c3ccco3)o2)cc1C,.,.,50.9,.,.,.
C=CCOC(=O)N[C@H](c1ccc2ccccc2c1)[C@H](C)/C=C/CC(=O)OC,/,.,/,.,/,.
COc1cccc(C(=O)O/N=C(\N)c2ccc([N+](=O)[O-])cc2)c1OC,.,.,.,.,25,.
O=C(/C=C/c1ccco1)c1ccccc1O,.,.,.,.,.,.
SMILES,CRFBP-R2 agonist,proKLK7 act,CRFBP-R2 block,DDE Tn6 FP inh,NRP1-CendR mod,Tn7 DDE FP
CCOc1ccc(N(C)c2ccc(/C=C3/SC(=S)NC3=O)cc2)cc1,68,.,.,.,.,.
CCC1(CC)NC(=O)N(CC(=O)OCC(=O)Nc2cc(OC)ccc2OC)C1=O,.,.,.,.,24.2,.
Cn1nccc1C(=O)N1CCN(c2ccccc2Cl)CC1,.,.,.,.,.,.
COC(=O)[C@]12C[C@H](CC(=O)N3CCSCC3)C(=O)N(Cc3ccc(Cl)cc3Cl)C1=C[C@H](C(C)(C)C)O[C@@H]2C,/,.,/,.,/,.
COC1=CC(=NCl)C=CC1=NCl,/,/,/,/,54.3,/
C=C(C)C(=O)Nc1cccc(C2=NOC3(C2)C[C@@H](C(N)=O)N(C(=O)c2cc([N+](=O)[O-])cc([N+](=O)[O-])c2C)C3)c1 (stereo partly drawn),.,.,.,.,.,.
CCOc1cc(-c2cn(S(=O)(=O)c3cccc4nsnc34)nc2N)cc(OCC)c1OCC,.,.,70.1,.,.,.
Cc1ccc(Oc2coc3cc(OC(=O)c4cccs4)ccc3c2=O)cc1,.,45,.,.,.,.
CCc1nnc(NS(=O)(=O)c2ccc(N=Cc3c(C)[nH]n(-c4cccc(Cl)c4)c3=O)cc2)s1,.,.,51,.,.,.
COC(=O)c1cc2c(c3c4cc(C)ccc4n(S(=O)(=O)c4ccc(C)cc4)c13)C(=O)N(Cc1ccccc1OC)C2,/,.,/,.,/,.
COc1cc(O)cc2cc3c(c(O)c12)C(=O)CC(C)(O)O3 (stereo not drawn),.,.,.,.,38.5,.
CC(=O)Nc1ccc(SCC(=O)c2cc(C)n(-c3ccccc3)c2C)cc1,.,.,.,.,.,.
O=C(NCc1cccnc1)c1ccc(S(=O)(=O)Nc2ccccc2)cc1,.,.,.,.,.,.
Clc1nc(-c2ccccn2)nc2scc(-c3ccccc3)c12,.,.,.,.,30,.
Cn1c(=O)c(Nc2ccc(Cl)cc2)c2c3c(cccc31)C(=O)c1ccccc1-2,111,.,.,.,/,36
O=C(NCCc1ccccc1)c1ccc([N+](=O)[O-])cc1,.,.,.,.,.,.
CS(=O)(=O)N1CCC[C@]2(CC[C@H](CCC#N)O2)C1,/,.,/,.,/,.
Cn1c(=O)oc2cc(S(=O)(=O)Nc3ccccc3)ccc21,.,.,.,.,.,.
CCOc1ccccc1NC(=O)C1CCC(=O)N1S(=O)(=O)c1ccc(C)cc1 (stereo not drawn),.,.,82.2,.,.,.
O=C(CCc1ccccc1)N[C@H]1[C@@H](OC(=O)c2cccnc2)CCC[C@@]12C(=O)N(Cc1ccccc1)c1ccccc12,/,.,/,.,/,.
CCOC(=O)[C@@]12CCCC=C1N(CCc1ccc(Cl)cc1)C(=O)[C@H]2CC(=O)N1CCOCC1,/,.,/,.,/,.
CC1CCN(CC(=O)Nc2ccccc2C(=O)c2ccccc2)CC1,.,.,.,.,.,.
O=C(/C=C(\Nc1ccc(Cl)c(Cl)c1)c1ccccc1)c1ccccc1,/,.,/,.,/,.
O=C(NC1=N[C@@]2(C=C3CCCCC3n3c(=O)n(-c4ccccc4)c(=O)n32)[C@H](Cc2ccccc2)N1Cc1ccccc1)c1ccccc1 (stereo partly drawn),/,.,/,.,/,.
CCC(=O)/C=C1/Sc2ccccc2N1CC,.,.,.,.,.,.
Cc1ccc(S(=O)(=O)N2CCCCCC2)cc1[N+](=O)[O-],.,.,58,.,.,.
COc1ccc(F)cc1C1=CC(=O)C[C@H](c2ccc3c(c2)OCO3)C1,.,.,.,.,25.3,.
